ChEMBL document CHEMBL1154616, “Synthesis and antitumor activity studies of some new fused 1,2,4-triazole derivatives carrying 2,4-dichloro-5-fluorophenyl moiety” (Eur J Med Chem, 2009)

How the values were obtained:
Assay type in all cases: functional
HOP-62 = test: Anticancer activity against human HOP62 cells after 48 hrs by sulforhodamine B assay; settings: HOP-62, 48 h
How it was run: (§1)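 Full 60-cell-line panel, compounds tested over a five-log dose range. Cells are preincubated on microtiter plates, the agent is added, and cultures run 48 h. The end point is sulphorhodamine B protein staining. GI50 is taken as the concentration giving 50% growth inhibition relative to untreated control cells.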

MDA-MB-435 = test: Anticancer activity against human MDA-MB-435 cells after 48 hrs by sulforhodamine B assay; settings: MDA-MB-435, 48 h; how it was run: as §1
NCI-H322M = test: Anticancer activity against human NCI-H322M cells after 48 hrs by sulforhodamine B assay; how it was run: as §1
HCC 2998 = test: Anticancer activity against human HCC2998 cells after 48 hrs by sulforhodamine B assay; settings: HCC 2998, 48 h; how it was run: as §1
K562 = test: Anticancer activity against human K562 cells after 48 hrs by sulforhodamine B assay; settings: K562, 48 h; how it was run: as §1
SK-MEL-28 = test: Anticancer activity against human SK-MEL-28 cells after 48 hrs by sulforhodamine B assay; settings: SK-MEL-28, 48 h; how it was run: as §1
MDA-MB-231 = test: Anticancer activity against human MDA-MB-231 cells after 48 hrs by sulforhodamine B assay; settings: MDA-MB-231, 48 h; how it was run: as §1
SF-295 = test: Anticancer activity against human SF295 cells after 48 hrs by sulforhodamine B assay; settings: SF-295, 48 h; how it was run: as §1
SNB-75 = test: Anticancer activity against human SNB75 cells after 48 hrs by sulforhodamine B assay; settings: SNB-75, 48 h
How it was run: (§2)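 Cells from the 60-line full panel are preincubated on microtiter plates, then treated across a five-log dose range for 48 h. Growth is read with the protein-binding dye sulforhodamine B. GI50 is the concentration giving 50% growth inhibition relative to untreated control cells.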

HL-60(TB) = test: Anticancer activity against human HL-60(TB) cells after 48 hrs by sulforhodamine B assay; settings: HL-60, 48 h
How it was run: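 Run within the full 60-cell-line panel across a five-log dose range. GI50 was taken as the concentration causing 50% growth inhibition relative to untreated control cells.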

DU-145 = test: Anticancer activity against human DU145 cells after 48 hrs by sulforhodamine B assay; settings: DU-145, 48 h; how it was run: as §1
SR = test: Anticancer activity against human SR cells after 48 hrs by sulforhodamine B assay; how it was run: as §2
OVCAR-4 = test: Anticancer activity against human OVCAR4 cells after 48 hrs by sulforhodamine B assay; settings: OVCAR-4, 48 h; how it was run: as §1
SK-OV-3 = test: Anticancer activity against human SKOV3 cells after 48 hrs by sulforhodamine B assay; settings: SK-OV-3, 48 h; how it was run: as §1
SF-268 [1] = test: Anticancer activity against human SF268 cells assessed as cell growth at 100 uM after 48 hrs by sulforhodamine B assay relative to control; settings: SF-268, 48 h, read-out: Activity
How it was run: (§3)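 Three-cell-line prescreen (NCI-H460 lung, MCF7 breast, SF 268 CNS), each preincubated on microtiter plates. The agent is added at a single concentration and cultures are incubated 48 h. Growth is read by sulphorhodamine B protein staining and reported as percent growth of treated versus untreated control cells; negative values indicate cell kill.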

NCI/ADR-RES = test: Anticancer activity against human NCI/ADR-RES cells after 48 hrs by sulforhodamine B assay; how it was run: as §1
OVCAR-8 = test: Anticancer activity against human OVCAR8 cells after 48 hrs by sulforhodamine B assay; settings: OVCAR-8, 48 h; how it was run: as §1
SNB-19 = test: Anticancer activity against human SNB19 cells after 48 hrs by sulforhodamine B assay; settings: SNB-19, 48 h; how it was run: as §1
LOX IMVI = test: Anticancer activity against human LOXIMVI cells after 48 hrs by sulforhodamine B assay; how it was run: as §1
Malme-3M = test: Anticancer activity against human MALME-3M cells after 48 hrs by sulforhodamine B assay; how it was run: as §1
T47D = test: Anticancer activity against human T47D cells after 48 hrs by sulforhodamine B assay; how it was run: as §2
NCI-H522 = test: Anticancer activity against human NCI-H522 cells after 48 hrs by sulforhodamine B assay; settings: NCI-H522, 48 h; how it was run: as §1
NCI-H226 = test: Anticancer activity against human NCI-H226 cells after 48 hrs by sulforhodamine B assay; settings: NCI-H226, 48 h; how it was run: as §1
CCRF-CEM = test: Anticancer activity against human CCRF-CEM cells after 48 hrs by sulforhodamine B assay; how it was run: as §1
UO-31 = test: Anticancer activity against human UO31 cells after 48 hrs by sulforhodamine B assay; settings: UO-31, 48 h; how it was run: as §2
NCI-H460 [2] = test: Anticancer activity against human NCI-H460 cells after 48 hrs by sulforhodamine B assay; settings: NCI-H460, 48 h; how it was run: as §1
SF-268 [3] = test: Anticancer activity against human SF268 cells after 48 hrs by sulforhodamine B assay; settings: SF-268, 48 h; how it was run: as §1
NCI-H460 [4] = test: Anticancer activity against human NCI-H460 cells assessed as cell growth at 100 uM after 48 hrs by sulforhodamine B assay relative to control; settings: NCI-H460, 48 h, read-out: Activity; how it was run: as §3
A549 = test: Anticancer activity against human A549 cells after 48 hrs by sulforhodamine B assay; settings: A549, 48 h; how it was run: as §1
OVCAR-5 = test: Anticancer activity against human OVCAR5 cells after 48 hrs by sulforhodamine B assay; settings: OVCAR-5, 48 h; how it was run: as §1
UACC-62 = test: Anticancer activity against human UACC62 cells after 48 hrs by sulforhodamine B assay; settings: UACC-62, 48 h; how it was run: as §2
OVCAR-3 = test: Anticancer activity against human OVCAR-3 cells after 48 hrs by sulforhodamine B assay; settings: OVCAR-3, 48 h; how it was run: as §1
SN12C = test: Anticancer activity against human SN12C cells after 48 hrs by sulforhodamine B assay; how it was run: as §1
HCT-15 = test: Anticancer activity against human HCT15 cells after 48 hrs by sulforhodamine B assay; settings: HCT-15, 48 h; how it was run: as §1
TK-10 = test: Anticancer activity against human TK10 cells after 48 hrs by sulforhodamine B assay; settings: TK-10, 48 h; how it was run: as §2
M14 = test: Anticancer activity against human M14 cells after 48 hrs by sulforhodamine B assay; settings: M14, 48 h; how it was run: as §1
EKVX = test: Anticancer activity against human EKVX cells after 48 hrs by sulforhodamine B assay; how it was run: as §1
ACHN = test: Anticancer activity against human ACHN cells after 48 hrs by sulforhodamine B assay; how it was run: as §1
HT-29 = test: Anticancer activity against human HT-29 cells after 48 hrs by sulforhodamine B assay; settings: HT-29, 48 h; how it was run: as §1
KM12 = test: Anticancer activity against human KM12 cells after 48 hrs by sulforhodamine B assay; settings: KM12, 48 h; how it was run: as §1
MCF7 [5] = test: Anticancer activity against human MCF7 cells assessed as cell growth at 100 uM after 48 hrs by sulforhodamine B assay relative to control; settings: MCF7, 48 h, read-out: Activity; how it was run: as §3
UACC-257 = test: Anticancer activity against human UACC257 cells after 48 hrs by sulforhodamine B assay; settings: UACC-257, 48 h; how it was run: as §2
HOP-92 = test: Anticancer activity against human HOP92 cells after 48 hrs by sulforhodamine B assay; settings: HOP-92, 48 h; how it was run: as §1
IGROV-1 = test: Anticancer activity against human IGROV1 cells after 48 hrs by sulforhodamine B assay; settings: IGROV-1, 48 h; how it was run: as §1
SW-620 = test: Anticancer activity against human SW620 cells after 48 hrs by sulforhodamine B assay; settings: SW-620, 48 h; how it was run: as §2
MCF7 [6] = test: Anticancer activity against human MCF7 cells after 48 hrs by sulforhodamine B assay; settings: MCF7, 48 h; how it was run: as §1
[7] = Anticancer activity against human […] cells after 48 hrs by sulforhodamine B assay; how it was run: as §1
SF-539 = test: Anticancer activity against human SF539 cells after 48 hrs by sulforhodamine B assay; settings: SF-539, 48 h; how it was run: as §1
PC-3 = test: Anticancer activity against human PC3 cells after 48 hrs by sulforhodamine B assay; settings: PC-3, 48 h; how it was run: as §1
MOLT-4 = test: Anticancer activity against human MOLT4 cells after 48 hrs by sulforhodamine B assay; settings: MOLT-4, 48 h; how it was run: as §1
U-251 = test: Anticancer activity against human U251 cells after 48 hrs by sulforhodamine B assay; settings: U-251, 48 h; how it was run: as §2
[8] = Anticancer activity against human Hs 578T cells after 48 hrs by sulforhodamine B assay; how it was run: as §1
CAKI-1 = test: Anticancer activity against human Caki1 cells after 48 hrs by sulforhodamine B assay; settings: CAKI-1, 48 h; how it was run: as §1
HCT-116 = test: Anticancer activity against human HCT116 cells after 48 hrs by sulforhodamine B assay; settings: HCT-116, 48 h; how it was run: as §1
NCI-H23 = test: Anticancer activity against human NCI-H23 cells after 48 hrs by sulforhodamine B assay; settings: NCI-H23, 48 h; how it was run: as §1
786-0 = test: Anticancer activity against human 786-0 cells after 48 hrs by sulforhodamine B assay; settings: 786-0, 48 h; how it was run: as §1
COLO 205 = test: Anticancer activity against human COLO205 cells after 48 hrs by sulforhodamine B assay; settings: COLO 205, 48 h; how it was run: as §1
RXF 393 = test: Anticancer activity against human RXF393 cells after 48 hrs by sulforhodamine B assay; settings: RXF 393, 48 h; how it was run: as §1

For `Fc1cc(-c2nnc3n2N=C(c2ccc(Cl)cc2Cl)CS3)c(Cl)cc1Cl`, the GI50 (HOP-62) was 44.2 µM, the GI50 (MDA-MB-435) was 24.4 µM and the GI50 (NCI-H322M) was 76.4 µM. The GI50 (HCC 2998) was 35 µM, the GI50 (K562) was 47.5 µM and the GI50 (SK-MEL-28) was 40.2 µM. The GI50 (MDA-MB-231) was 33.7 µM, the GI50 (SF-295) was 36.4 µM and the GI50 (SNB-75) was > 100 µM. The GI50 (HL-60(TB)) was > 100 µM, the GI50 (DU-145) was 49.5 µM and the GI50 (SR) was > 100 µM. For the same compound, the GI50 (OVCAR-4) was > 100 µM, the GI50 (SK-OV-3) was 48 µM and the growth at 100 µM (SF-268 [1]) was 76%. For the same compound, the GI50 (NCI/ADR-RES) was 30.8 µM, the GI50 (OVCAR-8) was 57.3 µM and the GI50 (SNB-19) was 25.4 µM. It also gave a GI50 (LOX IMVI) of 34.3 µM, a GI50 (Malme-3M) of 26.6 µM and a GI50 (T47D) of 17.7 µM. For the same compound, the GI50 (NCI-H522) was 50.8 µM, the GI50 (NCI-H226) was 36.5 µM and the GI50 (CCRF-CEM) was 27.6 µM. The GI50 (UO-31) was 60.2 µM, the GI50 (NCI-H460 [2]) was 37.3 µM and the GI50 (SF-268 [3]) was 36.6 µM. The growth at 100 µM (NCI-H460 [4]) was 32%, the GI50 (A549) was 58 µM and the GI50 (OVCAR-5) was > 100 µM. It also gave a GI50 (UACC-62) of 24.9 µM, a GI50 (OVCAR-3) of 22.8 µM and a GI50 (SN12C) of 56.4 µM. The GI50 (HCT-15) was 38.3 µM, the GI50 (TK-10) was 77.3 µM and the GI50 (M14) was 37.5 µM. It also gave a GI50 (EKVX) of 58.5 µM, a GI50 (ACHN) of 66.6 µM and a GI50 (HT-29) of 40.5 µM. For the same compound, the GI50 (KM12) was 41.9 µM, the growth at 100 µM (MCF7 [5]) was 69% and the GI50 (UACC-257) was 86 µM. For the same compound, the GI50 (HOP-92) was 54.2 µM, the GI50 (IGROV-1) was 50.4 µM and the GI50 (SW-620) was 36.8 µM. The GI50 (MCF7 [6]) was 31.3 µM, the GI50 [7] was 25.3 µM and the GI50 (SF-539) was 39.2 µM. It also gave a GI50 (PC-3) of 39.2 µM, a GI50 (MOLT-4) of 75.1 µM and a GI50 (U-251) of 56.2 µM. It also gave a GI50 [8] of 33.6 µM, a GI50 (CAKI-1) of 35.9 µM and a GI50 (HCT-116) of 25.4 µM. For the same compound, the GI50 (NCI-H23) was 82.5 µM, the GI50 (786-0) was 47.1 µM and the GI50 (COLO 205) was 32.9 µM. The GI50 (RXF 393) was 51 µM.
